# According to ChEMBL document CHEMBL1811768, “Synthesis of N-substituted 3,5-bis(arylidene)-4-piperidones with high antitumor and antioxidant activity” (J Med Chem, 2011):
# The source made the active and inactive calls. The rule behind the calls is not given here.
# Tests used:
# A2780 [1] = test: Cytotoxicity against human A2780 cells assessed as cell viability at 10 uM after 24 hrs by MTT assay relative to control; format: functional; settings: A2780, 24 h, read-out: Activity
# Procedure, shortened: (§1)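 MTT viability assay in human A2780 and MCF-7 cancer cells. Cells were exposed to compound at 10 μM for 24 h. Results are given as percent cell viability relative to the respective untreated control.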
# MCF7 [2] = test: Cytotoxicity against human MCF7 cells assessed as cell viability at 10 uM after 24 hrs by MTT assay relative to control; format: functional; settings: MCF7, 24 h, read-out: Activity; procedure, shortened: as §1
# [3] = Cytotoxicity against rat H9c2 cells assessed as cell viability at 10 uM after 24 hrs by MTT assay relative to control; format: cell-based; settings: read-out: Activity
# A2780 [4] = test: Induction of cell cycle arrest at G2/M phase in human A2780 cells assessed as modulation of cyclin expression; format: functional, cell-based
# A2780 [5] = test: Induction of apoptosis in human A2780 cells assessed as caspase 8 activation; format: functional, cell-based
# A2780 [6] = test: Induction of apoptosis in human A2780 cells assessed as caspase 3 activation; format: functional, cell-based
# A2780 [7] = test: Induction of Fas/CD95 expression in human A2780 cells; format: functional, cell-based
# [8] = molecular target: Signal transducer and activator of transcription 3 (Homo sapiens) (UniProt P40763); test: Inhibition of STAT3 phosphorylation at Tyr705 in human A2780 cells; format: cell-based
# Sequence of Signal transducer and activator of transcription 3 (Homo sapiens) (P40763 whole entry): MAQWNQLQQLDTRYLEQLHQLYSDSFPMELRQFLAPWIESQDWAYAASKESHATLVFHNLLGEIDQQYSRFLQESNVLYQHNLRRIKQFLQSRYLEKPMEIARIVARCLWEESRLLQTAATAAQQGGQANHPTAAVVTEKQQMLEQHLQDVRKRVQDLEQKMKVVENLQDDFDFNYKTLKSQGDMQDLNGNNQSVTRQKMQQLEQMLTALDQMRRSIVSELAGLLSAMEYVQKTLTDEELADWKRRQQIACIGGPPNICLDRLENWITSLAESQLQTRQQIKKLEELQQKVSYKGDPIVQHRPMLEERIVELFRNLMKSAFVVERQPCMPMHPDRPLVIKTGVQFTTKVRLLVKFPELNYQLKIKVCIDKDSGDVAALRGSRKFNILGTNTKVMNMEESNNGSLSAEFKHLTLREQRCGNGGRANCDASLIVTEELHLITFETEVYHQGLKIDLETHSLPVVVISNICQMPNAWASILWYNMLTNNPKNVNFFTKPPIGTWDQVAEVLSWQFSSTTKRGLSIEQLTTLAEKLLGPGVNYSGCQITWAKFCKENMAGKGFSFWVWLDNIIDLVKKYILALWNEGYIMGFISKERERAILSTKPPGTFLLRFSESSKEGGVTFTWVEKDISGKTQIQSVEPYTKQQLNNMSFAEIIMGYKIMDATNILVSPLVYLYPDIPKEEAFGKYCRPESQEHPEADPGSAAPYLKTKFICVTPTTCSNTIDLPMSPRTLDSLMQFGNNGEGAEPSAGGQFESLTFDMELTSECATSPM
# [9] = molecular target: Tyrosine-protein kinase JAK1 (Homo sapiens) (UniProt P23458); test: Inhibition of JAK1 phosphorylation in human A2780 cells; format: cell-based
# Sequence of Tyrosine-protein kinase JAK1 (Homo sapiens) (P23458 whole entry): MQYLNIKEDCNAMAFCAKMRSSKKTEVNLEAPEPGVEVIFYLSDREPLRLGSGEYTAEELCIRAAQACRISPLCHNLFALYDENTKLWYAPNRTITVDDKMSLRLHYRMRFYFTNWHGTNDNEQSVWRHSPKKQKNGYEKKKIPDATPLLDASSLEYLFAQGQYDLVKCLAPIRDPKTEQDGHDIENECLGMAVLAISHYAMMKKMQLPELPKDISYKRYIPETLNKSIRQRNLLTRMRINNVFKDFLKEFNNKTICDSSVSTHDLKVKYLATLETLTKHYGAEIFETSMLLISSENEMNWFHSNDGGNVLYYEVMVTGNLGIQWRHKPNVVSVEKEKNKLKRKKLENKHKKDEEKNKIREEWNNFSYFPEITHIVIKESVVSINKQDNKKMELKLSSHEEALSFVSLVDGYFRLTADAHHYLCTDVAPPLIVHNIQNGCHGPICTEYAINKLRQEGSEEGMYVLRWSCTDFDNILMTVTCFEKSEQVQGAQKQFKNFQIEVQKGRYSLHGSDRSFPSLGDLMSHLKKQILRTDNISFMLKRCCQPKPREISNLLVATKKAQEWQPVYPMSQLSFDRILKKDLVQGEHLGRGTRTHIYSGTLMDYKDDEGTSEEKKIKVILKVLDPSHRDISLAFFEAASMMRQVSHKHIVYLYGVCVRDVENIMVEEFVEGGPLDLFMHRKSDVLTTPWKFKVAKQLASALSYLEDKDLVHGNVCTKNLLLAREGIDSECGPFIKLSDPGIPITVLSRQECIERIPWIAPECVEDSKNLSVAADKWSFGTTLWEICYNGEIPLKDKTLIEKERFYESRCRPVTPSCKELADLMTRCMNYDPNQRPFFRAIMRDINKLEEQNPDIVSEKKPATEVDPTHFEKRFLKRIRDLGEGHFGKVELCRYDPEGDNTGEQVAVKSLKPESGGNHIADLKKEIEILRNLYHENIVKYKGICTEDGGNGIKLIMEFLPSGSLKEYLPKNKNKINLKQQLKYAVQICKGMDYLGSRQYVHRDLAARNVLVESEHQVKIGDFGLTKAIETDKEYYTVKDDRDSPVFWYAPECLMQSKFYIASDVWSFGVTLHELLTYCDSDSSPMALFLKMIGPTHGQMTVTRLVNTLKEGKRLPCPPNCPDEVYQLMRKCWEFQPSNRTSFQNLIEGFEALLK
# [10] = Inhibition of JAK/STAT3 pathway in human A2780 cells assessed as reduction in Bcl-xL level; format: cell-based
# [11] = Inhibition of JAK/STAT3 pathway in human A2780 cells assessed as reduction in Bcl-2 level; format: cell-based
# [12] = Inhibition of JAK/STAT3 pathway in human A2780 cells assessed as reduction in survivin level; format: cell-based
# [13] = Inhibition of JAK/STAT3 pathway in human A2780 cells assessed as reduction in VEGF level; format: cell-based
# Liver = test: Biodistribution in ip dosed rat liver after 3 hrs; format: ADME, organism-based; settings: in vivo
# Kidney = test: Biodistribution in ip dosed rat kidney after 3 hrs; format: ADME, organism-based; settings: in vivo
# Rattus norvegicus = test: Biodistribution in ip dosed rat stomach after 3 hrs; format: ADME, organism-based; settings: in vivo
# Blood = test: Biodistribution in ip dosed rat blood after 3 hrs; format: ADME, organism-based; settings: in vivo
# A2780 [14] = test: Antitumor activity against human A2780 cells in xenograft model assessed as tumor growth inhibition; format: functional, cell-based
# A2780 [15] = test: Antitumor activity against human A2780 cells in xenograft model assessed as reduction of STAT3 phosphorylation at Tyr705/Ser727 level in tumor; format: functional, cell-based
# A2780 [16] = test: Antitumor activity against human A2780 cells in xenograft model assessed as reduction of JAK phosphorylation level in tumor; format: functional, cell-based
# A2780 [17] = test: Antitumor activity against human A2780 cells in xenograft model assessed as increase of caspase 3 level in tumor; format: functional, cell-based
# A2780 [18] = test: Antitumor activity against human A2780 cells in xenograft model assessed as increase of PARP level in tumor; format: functional, cell-based
# [19] = molecular target: Signal transducer and activator of transcription 3 (Homo sapiens) (UniProt P40763); test: Inhibition of STAT3 phosphorylation at Tyr705/Ser727 in human A2780 cells by Western blot analysis; format: cell-based
# [20] = molecular target: Signal transducer and activator of transcription 3 (Homo sapiens) (UniProt P40763); test: Inhibition of STAT3 phosphorylation at Tyr705/Ser727 in human MCF7 cells by Western blot analysis; format: cell-based
# A2780 [21] = test: Induction of apoptosis in human A2780 cells assessed as caspase 3 activation by Western blot analysis; format: functional, cell-based
# MCF7 [22] = test: Induction of apoptosis in human MCF7 cells assessed as caspase 3 activation by Western blot analysis; format: functional, cell-based
# A2780 [23] = test: Induction of apoptosis in human A2780 cells assessed as cleavage of PARP by Western blot analysis; format: functional, cell-based
# MCF7 [24] = test: Induction of apoptosis in human MCF7 cells assessed as cleavage of PARP by Western blot analysis; format: functional, cell-based
# Homo sapiens = organism: Homo sapiens; test: Cytotoxicity against human A2780DDP cells by MTT assay; format: functional, cell-based
# OV4 = test: Cytotoxicity against human OV4 cells by MTT assay; format: functional, cell-based
# SK-OV-3 = test: Cytotoxicity against human SKOV3 cells by MTT assay; format: functional, cell-based
# PA-1 = test: Cytotoxicity against human PA1 cells by MTT assay; format: functional, cell-based
# OVCA3 = test: Cytotoxicity against human OVCA3 cells by MTT assay; format: functional, cell-based
# A2780 [25] = test: Induction of cell cycle arrest at G2/M phase in human A2780 cells assessed as modulation of p53 expression; format: functional, cell-based
# A2780 [26] = test: Induction of cell cycle arrest at G2/M phase in human A2780 cells assessed as modulation of p21 expression; format: functional, cell-based
# A2780 [27] = test: Induction of cell cycle arrest at G2/M phase in human A2780 cells assessed as modulation of p27 expression; format: functional, cell-based
# A2780 [28] = test: Induction of cell cycle arrest at G2/M phase in human A2780 cells assessed as modulation of CDK2 expression; format: functional, cell-based
compound,measurement,setting,value
CC1(C)CCC(C)(C#CCN2C/C(=C\c3ccc(F)cc3)C(=O)/C(=C/c3ccc(F)cc3)C2)N1[O] (stereo not given),viability at 10 µM,A2780 [1],5.89%
same,viability at 10 µM,MCF7 [2],38.3%
same,"viability at 24 h, 10 µM",[3],50.7%
O=C1/C(=C/c2ccc(F)cc2)CNC/C1=C\c1ccc(F)cc1,viability at 10 µM,A2780 [1],12.4%
same,viability at 10 µM,MCF7 [2],17.1%
same,"viability at 24 h, 10 µM",[3],61.4%
CC1=C(CN2C/C(=C\c3ccc(F)cc3)C(=O)/C(=C/c3ccc(F)cc3)C2)C(C)(C)N([O])C1(C)C,viability at 10 µM,A2780 [1],6.75%
same,viability at 10 µM,MCF7 [2],42%
same,"viability at 24 h, 10 µM",[3],56.8%
CC1(C)C=C(CN2C/C(=C\c3ccc(F)cc3)C(=O)/C(=C/c3ccc(F)cc3)C2)C(C)(C)N1,viability at 10 µM,A2780 [1],4.79%
same,viability at 10 µM,MCF7 [2],28.3%
same,"viability at 24 h, 10 µM",[3],78.8%
COc1ccc(/C=C2\CN(CC3=CC(C)(C)N([O])C3(C)C)C/C(=C\c3ccc(OC)c(OC)c3OC)C2=O)c(OC)c1OC,viability at 10 µM,A2780 [1],26.1%
same,viability at 10 µM,MCF7 [2],28%
same,"viability at 24 h, 10 µM",[3],53.1%
O=C1/C(=C/c2ccccc2F)CNC/C1=C\c1ccccc1F,viability at 10 µM,A2780 [1],12.8%
same,viability at 10 µM,MCF7 [2],34.5%
same,"viability at 24 h, 10 µM",[3],32.9%
CC1(C)c2cnc(CN3C/C(=C\c4ccc(F)cc4)C(=O)/C(=C/c4ccc(F)cc4)C3)cc2C(C)(C)N1[O],viability at 10 µM,A2780 [1],5.26%
same,viability at 10 µM,MCF7 [2],42.7%
same,"viability at 24 h, 10 µM",[3],46.6%
CC1(C)C=C(NC(=O)N2C/C(=C\c3ccc(F)cc3)C(=O)/C(=C/c3ccc(F)cc3)C2)C(C)(C)N1[O],viability at 10 µM,A2780 [1],5.9%
same,viability at 10 µM,MCF7 [2],12.6%
same,"viability at 24 h, 10 µM",[3],36.7%
O=C1/C(=C/c2ccc(C(F)(F)F)cc2)CNC/C1=C\c1ccc(C(F)(F)F)cc1,viability at 10 µM,A2780 [1],13.1%
same,viability at 10 µM,MCF7 [2],20.2%
same,"viability at 24 h, 10 µM",[3],51.7%
CC1(C)c2ccc(CN3C/C(=C\c4ccc(F)cc4)C(=O)/C(=C/c4ccc(F)cc4)C3)cc2C(C)(C)N1[O],viability at 10 µM,A2780 [1],9.5%
same,viability at 10 µM,MCF7 [2],46.2%
same,"viability at 24 h, 10 µM",[3],26.4%
CC1(C)C=C(CN2C/C(=C\c3ccc(F)cc3)C(=O)/C(=C/c3ccc(F)cc3)C2)CC(C)(C)N1[O],viability at 10 µM,A2780 [1],6.86%
same,viability at 10 µM,MCF7 [2],20.1%
same,"viability at 24 h, 10 µM",[3],51.4%
CC1(C)C=C(CN2C/C(=C\c3ccccc3F)C(=O)/C(=C/c3ccccc3F)C2)C(C)(C)N1[O],viability at 10 µM,A2780 [1],12.5%
same,viability at 10 µM,MCF7 [2],53.5%
same,"viability at 24 h, 10 µM",[3],86.3%
CC1(C)C=C(CN2C/C(=C\c3ccc(C(F)(F)F)cc3)C(=O)/C(=C/c3ccc(C(F)(F)F)cc3)C2)C(C)(C)N1[O],viability at 10 µM,A2780 [1],5.85%
same,viability at 10 µM,MCF7 [2],14.2%
same,"viability at 24 h, 10 µM",[3],17.1%
COc1ccc(/C=C2\CNC/C(=C\c3ccc(OC)c(OC)c3OC)C2=O)c(OC)c1OC,viability at 10 µM,A2780 [1],11%
same,viability at 10 µM,MCF7 [2],56.6%
same,"viability at 24 h, 10 µM",[3],32.3%
CC1(C)C=C(CN2C/C(=C\c3ccc(F)cc3)C(=O)/C(=C/c3ccc(F)cc3)C2)C(C)(C)N1[O],Activity,A2780 [4],Active
same,Activity,A2780 [5],Active
same,Activity,A2780 [6],Active
same,Activity,A2780 [7],Active
same,inhibition,[8],Active
same,inhibition,[9],Active
same,inhibition,[10],Active
same,inhibition,[11],Active
same,inhibition,[12],Active
same,inhibition,[13],Active
same,viability at 10 µM,A2780 [1],20.5%
same,viability at 10 µM,MCF7 [2],16.6%
same,"viability at 24 h, 10 µM",[3],88.5%
same,Drug uptake,Liver,Active
same,Drug uptake,Kidney,Active
same,Drug uptake,Rattus norvegicus,Active
same,Drug uptake,Blood,Active
same,growth inhibition (GI),A2780 [14],Dose-dependent effect
same,Activity,A2780 [15],Active
same,Activity,A2780 [16],Active
same,Activity,A2780 [17],Active
same,Activity,A2780 [18],Active
same,inhibition,[19],Active
same,inhibition,[20],Active
same,Activity,A2780 [21],Active
same,Activity,MCF7 [22],Active
same,Activity,A2780 [23],Active
same,Activity,MCF7 [24],Active
same,Activity,Homo sapiens,Active
same,Activity,OV4,Active
same,Activity,SK-OV-3,Active
same,Activity,PA-1,Active
same,Activity,OVCA3,Active
same,Activity,A2780 [25],Active
same,Activity,A2780 [26],Active
same,Activity,A2780 [27],Active
same,Activity,A2780 [28],Active
CC1(C)CCC(C)(/C=C/CN2C/C(=C\c3ccc(F)cc3)C(=O)/C(=C/c3ccc(F)cc3)C2)N1[O] (stereo not given),viability at 10 µM,A2780 [1],5.81%
same,viability at 10 µM,MCF7 [2],43.1%
same,"viability at 24 h, 10 µM",[3],51.9%
CC1(C)C=C(C(=O)N2C/C(=C\c3ccc(F)cc3)C(=O)/C(=C/c3ccc(F)cc3)C2)C(C)(C)N1[O],viability at 10 µM,A2780 [1],4.54%
same,viability at 10 µM,MCF7 [2],12.4%
same,"viability at 24 h, 10 µM",[3],33.3%
